In data set [1] the test system is PC-3. The experiment in a line: Cytotoxicity against human PC3 cells. In kind it is functional, cell-based. The essentials: (§1)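 MTT viability assay. Cells were plated at 3 × 10³ cells/well and treated in triplicate with a range of concentrations, with final DMSO at 0.2%. After 48 h incubation, MTT (0.5 mg/mL) was added for a further 4 h at 37 °C. Formazan was read by optical density at 570 nm and percentage viability calculated.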

For data set [2], the system named is HeLa. The experiment in a line: Cytotoxicity against human HeLa cells. In kind it is functional, cell-based. The gist of the method:
as §1

For data set [3], the system named is MCF7. Put plainly: Cytotoxicity against human MCF7 cells. In kind it is functional, cell-based. The gist of the method:
as §1

Data set [4] concerns HeLa. Put plainly: Cell cycle arrest in human HeLa cells assessed as cells at G0 phase at 50 uM measured after 24 hrs by propidium iodide/FACS analysis (reference value: 68.6%). In kind it is functional.
In data set [5] the test system is PC-3. The experiment in a line: Cytotoxicity against human PC3 cells at 50 uM measured after 48 hrs by MTT assay. Particulars: pc-3, 48 h. In kind it is cell-based. The gist of the method: as §1
Data set [6] concerns HeLa. Put plainly: Inhibition of colony formation in human HeLa cells at sub-lethal dose measured after 5 days by colony formation assay. In kind it is functional, cell-based. The essentials: (§2)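 Clonogenic assay. Cells were seeded at 1 × 10³ cells/well in 6-well plates, and the medium was replaced after 24 h. Cells were then exposed to various concentrations of compound, alongside DMSO vehicle, for 5 days at 37 °C in 5% CO₂. Colonies were fixed with 4% paraformaldehyde, stained with 0.5% crystal violet, then counted and averaged over randomly chosen fields (n = 3).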

The subject of data set [7] is HeLa. Put plainly: Cytotoxicity against human HeLa cells at 50 uM measured after 48 hrs by MTT assay. In kind it is cell-based. The essentials: as §1
For data set [8], the system named is PC-3. The experiment in a line: Inhibition of cell migration in human PC3 cells at 80 uM for 24 hrs by wound healing assay. In kind it is functional, cell-based. The essentials:
(§3)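 Wound-healing (scratch) assay. Cells were seeded at 5.5 × 10⁵ cells/well in 6-well plates and grown overnight to a confluent monolayer. After 24 h serum starvation, the monolayer was scratched with a pipette tip, washed with serum-free medium and photographed at 0 h. Cells were then treated for 24 h in 1% serum medium with compound or DMSO vehicle. Scratched area was quantified in three random fields per treatment across three independent experiments.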

Data set [9] has as its system HeLa. The experiment in a line: Cell cycle arrest in human HeLa cells assessed as cells at G1 phase at 50 uM measured after 24 hrs by propidium iodide/FACS analysis (reference value: 14.7%). In kind it is functional. Background: In flow cytometry, cells or beads pass a laser one at a time.
For data set [10], the system named is PC-3. Put plainly: Inhibition of colony formation in human PC3 cells at sub-lethal dose measured after 5 days by colony formation assay. In kind it is functional, cell-based. The gist of the method:
as §2

Data set [11] deals with PC-3. The experiment in a line: Inhibition of cell migration in human PC3 cells at 50 uM for 24 hrs by wound healing assay. In kind it is functional, cell-based. The essentials:
as §3

Data set [12] relates to MCF7. Put plainly: Inhibition of cell migration in human MCF7 cells at 50 uM for 24 hrs by wound healing assay. In kind it is functional, cell-based. The essentials:
as §3

Data set [13] relates to HeLa. The experiment in a line: Inhibition of cell migration in human HeLa cells at 50 uM for 24 hrs by wound healing assay. In kind it is functional, cell-based. The essentials: as §3
The test system of data set [14] is MCF7. Put plainly: Inhibition of cell migration in human MCF7 cells at 80 uM for 24 hrs by wound healing assay. In kind it is functional, cell-based. The essentials:
as §3

Data set [15] deals with HeLa. The experiment in a line: Inhibition of colony formation in human HeLa cells measured after 5 days by colony formation assay. In kind it is functional, cell-based. The gist of the method:
as §2

In data set [16] the test system is HeLa. The experiment in a line: Inhibition of cell migration in human HeLa cells at 80 uM for 24 hrs by wound healing assay. In kind it is functional, cell-based. The gist of the method:
as §3

Data set [17] concerns HeLa. Put plainly: Cell cycle arrest in human HeLa cells assessed as cells at G0 phase at 1 uM measured after 24 hrs by propidium iodide/FACS analysis (reference value: 68.6%). In kind it is functional.
Data set [18] deals with HeLa. The experiment in a line: Cell cycle arrest in human HeLa cells assessed as cells at G1 phase at 1 uM measured after 24 hrs by propidium iodide/FACS analysis (reference value: 14.7%). In kind it is functional.

Active and inactive are the calls of the source. No cut-off for these calls is given here.

Turning to `COc1cc(OC)c2c(O)c(-c3ccccc3)cnc2c1`, the result with PC-3 [1], with HeLa [2] and with MCF7 [3] was inactive.
With `CC(C)[C@@H]1CC[C@@H](C)[C@H]2[C@@H]1C[C@H]1[C@@H]3CC=C4C[C@@H](O[C@@H]5O[C@H](CO)[C@@H](O)[C@H](O)[C@H]5O)CC[C@]4(C)[C@H]3CC[C@]21C` [CRATAENOSIDE], the Activity with HeLa [4] is 63.5%; in the data set on PC-3 [5], “Non-toxic”; with HeLa [7] it was “Non-toxic”; in the data set on HeLa [9] it was 22.5%; with HeLa [15] it was “Dose-dependent effect”. The outcome with HeLa [6], in the data set on PC-3 [8], in the data set with PC-3 [10], in the data set with PC-3 [11], in the data set on HeLa [13] and with HeLa [16] was Active. Besides, the result in the data set on MCF7 [12] and in the data set with MCF7 [14] was inactive.
On to `CC[C@@]1(O)C(=O)OCc2c1cc1n(c2=O)Cc2cc3ccccc3nc2-1` [CAMPTOTHECIN], for which the Activity was 68.6% in the data set on HeLa [17] and 17.7% in the data set on HeLa [18].
Take `COc1cc(OC)c2c(=O)c(-c3ccccc3)cn(C)c2c1`: the result with PC-3 [1], in the data set with HeLa [2] and in the data set on MCF7 [3] was inactive.
`CCn1cc(-c2ccccc2)c(=O)c2c(OC)cc(OC)cc21` [CRATAEMINE]: the Activity with HeLa [4] is 76.8%; with PC-3 [5] it was “Non-toxic”; in the data set on HeLa [7] it was “Non-toxic”; in the data set on HeLa [9], 17.2%; in the data set with HeLa [15], “Dose-dependent effect”. In addition, the outcome with HeLa [6], in the data set with PC-3 [8], with PC-3 [10], with PC-3 [11], with HeLa [13] and in the data set with HeLa [16] was Active. Also, the outcome in the data set with MCF7 [12] and with MCF7 [14] was inactive.

Values taken from ChEMBL document CHEMBL2321791, “A new cytotoxic quinolone alkaloid and a pentacyclic steroidal glycoside from the stem bark of Crataeva nurvala: study of anti-proliferative and apoptosis inducing property” (Eur J Med Chem, 2013).
